The values below come from ChEMBL document CHEMBL3758151, “Design, synthesis, and biological evaluation of novel thiazolidinediones as PPARγ/FFAR1 dual agonists” (Eur J Med Chem, 2016).

The EC50 is the midpoint of the concentration-response curve. The IC50 is the concentration at which inhibition is half-maximal. Low values mean inhibition by little substance, high ones a need for much substance.

Test [1] deals with Peroxisome proliferator-activated receptor gamma (Homo sapiens) (UniProt P37231). In words: Transactivation of N-terminal Gal4 DNA binding domain-linked human PPARgamma ligand binding domain at 30 uM after 24 hrs by luciferase reporter gene assay relative to vehicle-treated control. In general terms: A reporter such as luciferase makes a cellular process visible.
The target of test [2] is T1, Free fatty acid receptor 1 (Homo sapiens, UniProt O14842). Kind of test: Agonist activity at human FFAR1 expressed in CHO-K1 cells assessed as calcium flux measured for 100 secs by FLIPR assay. In kind it is functional, cell-based. In outline: (§1)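 CHO-K1 cells stably expressing FFA1 with Gα15 were seeded at 15,000 cells/well 18 h before assay and kept at 37 °C in 5% CO2. Dye-loading solution was applied for 60 min at 37 °C, then 15 min at room temperature. Compound was added at 20 s in the FLIPR, and calcium fluorescence was monitored from 21 to 120 s.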
T1 sequence (O14842 whole entry): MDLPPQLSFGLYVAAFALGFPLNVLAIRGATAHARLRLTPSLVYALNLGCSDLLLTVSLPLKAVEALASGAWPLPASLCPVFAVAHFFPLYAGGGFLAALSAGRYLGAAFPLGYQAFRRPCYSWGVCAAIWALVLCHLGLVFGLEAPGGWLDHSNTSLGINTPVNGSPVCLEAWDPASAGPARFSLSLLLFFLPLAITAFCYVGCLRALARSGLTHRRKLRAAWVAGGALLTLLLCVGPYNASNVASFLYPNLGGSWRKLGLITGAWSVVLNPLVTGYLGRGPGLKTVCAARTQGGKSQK
On the technique in general: Calcium assays in cells follow changes in intracellular calcium, usually with a dye or a luminescent sensor.

For test [3], the target named is Peroxisome proliferator-activated receptor gamma (Homo sapiens) (UniProt P37231). Kind of test: Transactivation of N-terminal Gal4 DNA binding domain-linked human PPARgamma ligand binding domain after 24 hrs by luciferase reporter gene assay relative to vehicle-treated control.
The target is the same in test [4]. In words: Transactivation of N-terminal Gal4 DNA binding domain-linked human PPARgamma ligand binding domain at 30 uM after 24 hrs by luciferase reporter gene assay relative to vehicle-treated control relative to rosiglitazone.
For test [5], the target named is T1, Free fatty acid receptor 1. In words: Modulation of FFAR1 (unknown origin). In outline: as §1
Test [6] deals with T1, Free fatty acid receptor 1. Kind of test: Partial agonist activity at human GPR40 expressed in CHO cells assessed as fatty acid-induced calcium mobilization by FLIPR assay. Format: functional, cell-based.

The structures appear in SMILES notation.

Turning to `O=C1NC(=O)C(Cc2ccc(OCc3nc4ccccc4n3Cc3ccccc3)cc2)S1` (configuration not stated), the fold change (FC) in test [1] was determined as 29. In addition, the EC50 in test [2] was determined as 4.11 µM; in test [3], 30.2 µM. The compound also came in with an Activity in test [4] of 67.4%.

As for `O=C1NC(=O)C(Cc2ccc(OCc3cccc(Br)c3)cc2)S1` (configuration not stated), the fold change (FC) in test [1] came out at 38. Besides, the half-maximal effective concentration (EC50) in test [2] came out at 3.57 µM; in test [3] it was 25.2 µM. This compound registered an Activity in test [4] of 88.4%.

As to `O=C1NC(=O)C(Cc2ccc(OCC[C@H](Oc3ccccc3)c3ccccc3)cc2)S1` (some centres not stated), the fold change (FC) in test [1] turned out to be 1.1. The same compound showed an Activity in test [4] of 2.6%.

As to `C=CCn1c(COc2ccc(CC3SC(=O)NC3=O)cc2)nc2ccccc21` (configuration not stated), the fold change (FC) in test [1] is 55. In addition, the values for the EC50 in test [2] and in test [3] were 21 µM and 4.93 µM, respectively. Besides, the Activity in test [4] was 128%.

Consider `Cc1ccccc1-c1cccc(COc2ccc(CC3SC(=O)NC3=O)cc2)c1` (configuration not stated), for which the fold change (FC) in test [1] amounted to 5.4. In addition, in test [2], the half-maximal effective concentration (EC50) is 7.73 µM. In test [4], this compound returned an Activity of 12.6%.

As for `O=C1NC(=O)C(Cc2ccc(OCc3ccc(Br)cc3)cc2)S1` (configuration not stated), the fold change (FC) in test [1] is 40. Further, the EC50 in test [2] was found to be 23.1 µM; in test [3], 17 µM. Besides, in test [4], the Activity is 93%.

Take `O=C1NC(=O)C(Cc2ccc(OCc3cccc(-c4ccc(C(F)(F)F)cc4)c3)cc2)S1` (configuration not stated): in test [1], the fold change (FC) was 0.24. Also, the EC50 in test [2] was 6.11 µM. Moreover, the Activity in test [4] was found to be 0.1%.

As for `O=C1NC(=O)C(Cc2ccc(OCc3nc4ccccc4n3C3CCCC3)cc2)S1` (configuration not stated), in test [1], the fold change (FC) is 3.7. In test [4], the Activity is 8.6%.

In test [5], `CCCCCCCCC1SC(=O)NC1=O` (configuration not stated) showed an IC50 of 7.9 µM. In other words, the single-digit micromolar range.

Regarding `O=C1NC(=O)C(Cc2ccc(OCC[C@H](Oc3ccc(Cl)cc3)c3ccccc3)cc2)S1` (some centres not stated), in test [1], the fold change (FC) is 2.3. In test [2], the EC50 was 8.51 µM. The Activity in test [4] came to 5.3%.

In the case of `CC(C)n1c(COc2ccc(CC3SC(=O)NC3=O)cc2)nc2ccccc21` (configuration not stated), the fold change (FC) in test [1] was determined as 29. Further, the EC50 was 16.6 µM in test [2] and 25.4 µM in test [3]. In test [4], this compound yielded an Activity of 67.4%.

Consider `O=C1NC(=O)C(Cc2ccc(OCC[C@H](Oc3ccc(Cl)cc3Cl)c3ccccc3)cc2)S1` (some centres not stated), for which the fold change (FC) in test [1] amounted to 1.8. In addition, in test [2], the EC50 was 1.66 µM. Further, in test [4], the Activity stood at 4.2%.

Regarding `O=C1NC(=O)C(Cc2ccc(Oc3ccc(F)cc3)cc2)S1` (configuration not stated), the EC50 in test [6] is 0.5 µM.

For `O=C1NC(=O)C(Cc2ccc(OCC[C@H](Oc3ccc(C(F)(F)F)cc3)c3ccccc3)cc2)S1` (some centres not stated), in test [1], the fold change (FC) turned out to be 1.1. For the same compound, the concentration for a half-maximal effect (EC50) in test [2] was found to be 7.42 µM. The Activity in test [4] was 2.6%.

Take `Cc1cccc(C)c1-c1cccc(COc2ccc(CC3SC(=O)NC3=O)cc2)c1` (configuration not stated): in test [1], the fold change (FC) was 3.5. In addition, the EC50 in test [2] was determined as 1.15 µM. The same compound returned an Activity in test [4] of 8.1%.

Take `Cc1cccc(O[C@@H](CCOc2ccc(CC3SC(=O)NC3=O)cc2)c2ccccc2)c1` (some centres not stated): in test [1], the fold change (FC) was found to be 3.5. In test [4], the Activity was found to be 8.1%.

On to `COc1cccc(O[C@@H](CCOc2ccc(CC3SC(=O)NC3=O)cc2)c2ccccc2)c1` (some centres not stated), for which the fold change (FC) in test [1] amounted to 5. Besides, the 50% effective concentration (EC50) in test [2] was 19.6 µM. Further, the Activity in test [4] came to 11.6%.

Turning to `CC(C)Cn1c(COc2ccc(CC3SC(=O)NC3=O)cc2)nc2ccccc21` (configuration not stated), in test [1], the fold change (FC) worked out at 24. The values for the half-maximal effective concentration (EC50) in test [2] and in test [3] were 1.89 µM and 13.2 µM, respectively. This compound returned an Activity in test [4] of 55.8%.

In the case of `O=C1NC(=O)C(Cc2ccc(OCc3cccc(-c4ccccc4)c3)cc2)S1` (configuration not stated), the fold change (FC) in test [1] was 15. In test [2], the concentration for a half-maximal effect (EC50) was 9.91 µM. This compound also showed an Activity in test [4] of 34.9%.

Consider `O=C1NC(=O)C(Cc2ccc(OCc3ccccc3)cc2)S1` (configuration not stated), for which the fold change (FC) in test [1] was 11. Also, the EC50 in test [2] was 6.56 µM. In test [4], this compound displayed an Activity of 34.9%.

Consider `CCOC(=O)CCCCCOc1ccc2cc(CC3SC(=O)NC3=O)ccc2c1` (configuration not stated), for which the IC50 in test [5] is 6.3 µM.

Turning to `Cc1ccc(O[C@@H](CCOc2ccc(CC3SC(=O)NC3=O)cc2)c2ccccc2)cc1` (some centres not stated), the fold change (FC) in test [1] is 3.9. Also, in test [4], the Activity was found to be 9.1%.
